# Assay results gathered from unrelated publications.
# Protocols differ between the studies behind these lines.
# Observed: cell growth or viability
Structure (SMILES),cell line,test,conditions,measurement,result
Cc1c(Cl)c(=O)oc2cc(OCCCC[Se]C#N)ccc12,HeLa,SRB,,GI50,15 µM
COC(=O)c1cc(C(C)=NNc2nc(-c3ccc(S(=O)(=O)F)cc3)cs2)ccc1O,HSF,MTT,96 h,IC50,40.5 µM
COc1cccc2c1C(=O)c1c(O)c3c(c(O)c1C2=O)CC(O)(C(=O)CO)CC3OC1CC(NC(=O)OC2C=CCCCCC2)C(O)C(C)O1 (stereo not shown),HeLa,CCK-8,72 h,IC50,> 10 µM
Cc1cc(=O)oc2cc(OCCCC[Se]C#N)ccc12,HeLa,SRB,,GI50,0.98 µM
O=[N+]([O-])c1ccc(NCCCCCCN=C=S)c2nonc12,HDFa,MTT,24 h,IC50,5.8 µM
N.N.[Cl][Pt][Cl],SU-DHL-6,ATP luminescence,72 h,IC50,7.06 µM
CC(C)C[C@H](NC(=O)[C@H](CC(C)C)NC(=O)[C@@H]1CCCN1C(=O)[C@H](C)NC(=O)[C@@H](NC(=O)[C@H](C)N)C(C)C)C(=O)N[C@@H](Cc1c[nH]cn1)C(=O)N[C@@H](CO)C(=O)N[C@H](C(=O)O)[C@@H](C)OP(=O)(O)O,HeLa,MTT,72 h,IC50,1.05 µM
O=[N+]([O-])c1ccc(NCCCCN=C=S)c2nonc12,HDFa,MTT,24 h,IC50,7.6 µM
COc1c(C)c2c(c(O)c1C/C=C(\C)CCC(=O)O)C(=O)OC2,Hs-578T,,,IC50,2.51 µM
CC[C@H](C)[C@H](NC(=O)[C@@H](N)CCC(=O)O)C(=O)N[C@@H](C)C(=O)N1CCC[C@H]1C(=O)N[C@H](C(=O)N[C@@H](CC(C)C)C(=O)N[C@@H](Cc1c[nH]cn1)C(=O)N[C@@H](CO)C(=O)N[C@H](C(=O)O)[C@@H](C)OP(=O)(O)O)C(C)C,HeLa,MTT,72 h,IC50,0.96 µM
O=C1[O][Pt]2([NH][C@@H]3CCCC[C@H]3[NH]2)[O]C1=O,SNU-449,imaging,72 h,IC50,12.9 µM
O=C1c2ccccc2-c2c3c(cc4ccnc1c24)OCO3,HeLa,MTT,75 h,IC50,15.7 µM
CC(N)C(O)CCCCCCCCCCCCCCC(=O)CCCCCCCC(O)C(C)N (stereo not shown),HeLa,,,IC50,24.5 µM
